Experimental data reported in ChEMBL document CHEMBL3627626, “6-Substituted Pyrrolo[2,3-d]pyrimidine Thienoyl Regioisomers as Targeted Antifolates for Folate Receptor α and the Proton-Coupled Folate Transporter in Human Tumors” (J Med Chem, 2015).
Active and inactive are the calls of the source. No cut-off for these calls is given here.

Experiments:
SK-OV-3 [1] = assay: Antitumor activity against human SKOV3 cells expressing RFC/PCFT/FRalpha xenografted in folate-replete diet fed NCR SCID mouse assessed as tumor growth inhibition at 28 mg/kg, iv administered every 4 days on day 3, 7, 11 measured on day 21 relative to control; type: functional
Summary of the method: (§1)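 Ten-week-old female NCR SCID mice, fed a folate-deficient or standard folate-replete diet, were implanted subcutaneously and bilaterally with SKOV3 tumour fragments. Randomised at 5 mice/group. Dosed intravenously, 0.2 mL per injection, in 5% ethanol/1% Tween-80/0.5% NaHCO3 in water at pH 6.5, on days 3, 7 and 11. Tumours measured twice weekly and mice weighed daily. T/C taken on day 21; growth delay and log cell kill also reported.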

[2] = target: Folate receptor alpha (Homo sapiens) (UniProt P15328); assay: Displacement of [3H]-folic acid from human FRalpha expressed in Chinese hamster RT16 cells after 15 mins relative to folic acid; type: cell-based
Summary of the method: (§2)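 Competitive binding to surface folate receptor on RT16 (FRα) or D4 (FRβ) CHO cells. Cells were acid-washed (pH 3.5) to strip bound folate, then incubated in HEPES-buffered saline pH 7.4 with 50 nM [3H]folic acid plus unlabeled ligand (0–1000 nM) for 15 min at 0 °C. Bound label was normalised to protein. Affinity is the inverse molar ratio for 50% displacement, with folic acid set to 1. Mean of 4–10 experiments ±SE.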

[3] = target: T1, Trifunctional purine biosynthetic protein adenosine-3 (Homo sapiens) (UniProt P22102); assay: Inhibition of GARFTase in human KB cells expressing FRalpha/PCFT/RFC assessed as cell growth inhibition after 96 hrs by CellTiter-Blue assay in presence of adenosine; type: cell-based
T1 sequence (whole entry): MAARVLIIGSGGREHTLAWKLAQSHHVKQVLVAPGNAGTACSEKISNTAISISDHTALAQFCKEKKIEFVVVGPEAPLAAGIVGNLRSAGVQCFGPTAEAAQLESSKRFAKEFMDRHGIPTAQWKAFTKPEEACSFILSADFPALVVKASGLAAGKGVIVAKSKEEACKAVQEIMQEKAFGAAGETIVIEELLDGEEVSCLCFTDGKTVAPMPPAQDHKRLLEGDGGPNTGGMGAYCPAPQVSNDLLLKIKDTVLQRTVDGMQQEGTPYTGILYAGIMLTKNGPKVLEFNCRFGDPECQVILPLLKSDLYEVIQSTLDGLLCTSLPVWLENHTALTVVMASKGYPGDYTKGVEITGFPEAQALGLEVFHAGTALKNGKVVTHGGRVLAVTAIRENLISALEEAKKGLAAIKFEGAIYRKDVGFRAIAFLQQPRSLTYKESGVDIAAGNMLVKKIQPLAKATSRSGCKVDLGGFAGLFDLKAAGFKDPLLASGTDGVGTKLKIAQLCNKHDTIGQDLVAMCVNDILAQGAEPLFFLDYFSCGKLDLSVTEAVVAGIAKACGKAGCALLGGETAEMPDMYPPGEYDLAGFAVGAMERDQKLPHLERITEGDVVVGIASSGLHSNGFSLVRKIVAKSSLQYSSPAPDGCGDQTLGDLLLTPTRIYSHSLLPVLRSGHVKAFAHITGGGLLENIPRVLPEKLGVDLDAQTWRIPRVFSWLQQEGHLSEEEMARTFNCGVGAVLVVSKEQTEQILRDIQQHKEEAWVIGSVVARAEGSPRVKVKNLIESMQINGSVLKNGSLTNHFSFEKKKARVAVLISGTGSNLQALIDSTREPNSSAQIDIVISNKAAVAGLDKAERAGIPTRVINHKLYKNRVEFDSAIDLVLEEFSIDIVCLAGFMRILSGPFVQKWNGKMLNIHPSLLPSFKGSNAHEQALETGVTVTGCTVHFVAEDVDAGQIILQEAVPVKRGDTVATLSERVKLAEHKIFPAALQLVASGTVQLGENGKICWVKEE

SK-OV-3 [4] = assay: Antitumor activity against human SKOV3 cells expressing RFC/PCFT/FRalpha xenografted in folate-deficient diet fed NCR SCID mouse assessed as delay in tumor growth at 28 mg/kg, iv administered every 4 days on day 3, 7, 11 measured twice per week; type: functional, organism-based
Summary of the method: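 Female NCR SCID mice, 10 weeks old, given bilateral subcutaneous SKOV3 tumor fragments and randomized at 5 mice/group. Fed ad libitum a folate-deficient diet or a standard folate-replete diet. Dosed intravenously at 0.2 mL/injection on a Q4dx3 schedule (days 3, 7, 11). […] Tumors measured twice weekly; mice weighed daily.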

Mus musculus [5] = assay: Toxicity in folate-replete diet fed NCR SCID mouse xenografted with human SKOV3 cells expressing RFC/PCFT/FRalpha assessed as body weight loss at 28 mg/kg, iv administered every 4 days on day 3, 7, 11; type: organism-based, SK-OV-3; details: in vivo, 96 h
[6] = target: T1, Trifunctional purine biosynthetic protein adenosine-3 (Homo sapiens); assay: Inhibition of GARFTase in human KB cells expressing FRalpha/PCFT/RFC assessed as cell growth inhibition after 96 hrs by CellTiter-Blue assay in presence of AICA; type: cell-based
SK-OV-3 [7] = assay: Antiproliferative activity against human SKOV3 cells after 96 hrs by CellTiter-Blue assay; type: functional, cell-based; details: SK-OV-3, 96 h
Summary of the method: (§3)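 IGROV1 and SKOV3 cells plated at ~2500–5000 cells/well in folate-free RPMI 1640 with 10% dialyzed FBS, antibiotics and 2 nM LCV, over a range of drug concentrations, ±200 nM folic acid in parallel. Incubated up to 96 h. Viability read by Cell Titer Blue fluorescence (ex 560/em 590 nm).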

[8] = Binding affinity to human RFC expressed in Chinese hamster PC43-10 cells assessed as cell growth inhibition after 96 hrs by CellTiter-Blue assay
Mus musculus [9] = assay: Toxicity in folate-deficient diet fed NCR SCID mouse xenografted with human SKOV3 cells expressing RFC/PCFT/FRalpha assessed as body weight loss at 28 mg/kg, iv administered every 4 days on day 3, 7, 11 relative to control; type: organism-based, SK-OV-3; details: in vivo, 96 h; summary of the method: as §1
KB = assay: Antiproliferative activity against human KB cells expressing FRalpha/PCFT/RFC assessed as cell growth inhibition after 96 hrs by CellTiter-Blue assay in presence of 200 nM folic acid; type: functional, cell-based
IGROV-1 = assay: Antiproliferative activity against human IGROV1 cells after 96 hrs by CellTiter-Blue assay; type: functional, cell-based; details: IGROV-1, 96 h; summary of the method: as §3
SK-OV-3 [10] = assay: Antiproliferative activity against human SKOV3 cells after 96 hrs by CellTiter-Blue assay in presence of 200 nM folic acid; type: functional, cell-based; details: SK-OV-3, 96 h; summary of the method: as §3
[11] = target: Folate receptor beta (Homo sapiens) (UniProt P14207); assay: Displacement of [3H]-folic acid from human FRbeta expressed in Chinese hamster D4 cells after 15 mins relative to folic acid; type: cell-based; summary of the method: as §2
[12] = target: T2, Proton-coupled folate transporter (Homo sapiens) (UniProt Q96NT5); assay: (§4) Binding affinity to human PCFT expressed in Chinese hamster R2/PCFT4 cells assessed as intracellular drug transport rate at 37 degC at pH 5.5 measured over 2 mins by Lineweaver-Burk plot analysis; type: cell-based
T2 sequence (whole entry): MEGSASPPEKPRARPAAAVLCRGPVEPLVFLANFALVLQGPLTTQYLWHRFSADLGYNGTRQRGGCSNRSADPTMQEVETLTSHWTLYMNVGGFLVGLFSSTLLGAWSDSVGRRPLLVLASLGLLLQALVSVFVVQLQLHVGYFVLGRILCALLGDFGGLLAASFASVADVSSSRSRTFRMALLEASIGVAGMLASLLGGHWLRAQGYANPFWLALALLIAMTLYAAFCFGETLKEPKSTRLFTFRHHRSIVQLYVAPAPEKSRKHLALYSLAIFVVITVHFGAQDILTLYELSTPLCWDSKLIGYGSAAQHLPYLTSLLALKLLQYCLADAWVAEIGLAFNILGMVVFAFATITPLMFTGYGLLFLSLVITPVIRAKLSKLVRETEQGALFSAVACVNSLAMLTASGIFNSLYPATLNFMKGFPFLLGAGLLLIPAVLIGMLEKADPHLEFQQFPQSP
Summary of the method: (§5)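 R2/PCFT4 CHO cells were grown as monolayers, transferred to spinner flasks, and used as suspensions (5–10 × 10⁷ cells). Uptake was quenched with ice-cold DPBS and cells were NaOH-solubilized. Results are pmol/mg protein; Kt and Vmax come from Lineweaver–Burke plots.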

R2 = assay: Cellular uptake in PCFT-null Chinese hamster R2 cells at 0.5 uM at 37 degC at pH 5.5 measured over 2 mins; type: ADME, cell-based, Cricetulus griseus; details: r2, pH 5.5, 2 min
Summary of the method: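 R2/PCFT4 or PCFT-null R2 CHO cells were grown in suspension from spinner flasks. Uptake of 0.5 μM [3H]drug measured over 2 min at 37 °C in MES-buffered saline pH 5.5, with or without 10 μM unlabeled competitor. Uptake was quenched with ice-cold DPBS and cells solubilised in NaOH. Results are pmol/mg protein, mean ±SEM of three experiments.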

[13] = target: T2, Proton-coupled folate transporter (Homo sapiens); assay: (§6) Binding affinity to human PCFT expressed in Chinese hamster R2/PCFT4 cells assessed as intracellular drug transport rate at 37 degC at pH 6.8 measured over 2 mins by Lineweaver-Burk plot analysis; type: cell-based; summary of the method: as §5
[14] = substrate: Nc1nc2[nH]c(CCCc3cc(C(=O)N[C@@H](CCC(=O)O)C(=O)O)cs3)cc2c(=O)[nH]1; assay: as §4; type: cell-based; summary of the method: as §5
[15] = substrate: Nc1nc2[nH]cc(CCc3ccc(C(=O)N[C@@H](CCC(=O)O)C(=O)O)cc3)c2c(=O)[nH]1; assay: as §4; type: cell-based; summary of the method: as §5
[16] = substrate: Nc1nc2[nH]c(CCCc3cc(C(=O)N[C@@H](CCC(=O)O)C(=O)O)cs3)cc2c(=O)[nH]1; assay: as §6; type: cell-based; summary of the method: as §5
[17] = substrate: Nc1nc2[nH]cc(CCc3ccc(C(=O)N[C@@H](CCC(=O)O)C(=O)O)cc3)c2c(=O)[nH]1; assay: as §6; type: cell-based; summary of the method: as §5

Chain of Folate receptor alpha (Homo sapiens) (P15328 25-234 limits assumed): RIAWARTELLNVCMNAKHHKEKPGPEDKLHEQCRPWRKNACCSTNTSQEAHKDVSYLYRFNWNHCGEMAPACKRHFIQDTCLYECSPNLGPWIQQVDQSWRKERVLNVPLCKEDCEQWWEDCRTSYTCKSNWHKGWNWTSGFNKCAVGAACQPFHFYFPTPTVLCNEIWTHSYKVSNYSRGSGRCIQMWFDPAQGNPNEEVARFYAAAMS
Chain of Folate receptor beta (Homo sapiens) (P14207 17-230 limits assumed): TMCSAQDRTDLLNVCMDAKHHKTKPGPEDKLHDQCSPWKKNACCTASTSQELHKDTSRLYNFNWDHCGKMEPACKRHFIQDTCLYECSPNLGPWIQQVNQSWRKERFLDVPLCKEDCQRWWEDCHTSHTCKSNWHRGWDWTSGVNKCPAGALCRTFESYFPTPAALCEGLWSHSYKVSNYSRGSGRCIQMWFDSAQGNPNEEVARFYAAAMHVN

Nc1nc2[nH]c(CCCc3ccc(C(=O)N[C@@H](CCC(=O)O)C(=O)O)s3)cc2c(=O)[nH]1
T/C (SK-OV-3 [1]): 79% | Activity [2]: 70% | inhibition [3]: inactive | Activity (SK-OV-3 [4]): Active | Activity (Mus musculus [5]): Non-toxic | inhibition [6]: inactive | IC50 (SK-OV-3 [7]): 2.2 nM | IC50 [8]: 101 nM | Activity (Mus musculus [9]): 7.9% | IC50 (KB): 101 nM | IC50 (IGROV-1): 0.73 nM | IC50 (SK-OV-3 [10]): 47 nM | Activity [11]: 50%

Nc1nc2[nH]cc(CCc3ccc(C(=O)N[C@@H](CCC(=O)O)C(=O)O)cc3)c2c(=O)[nH]1 [PEMETREXED]
K [12]: 0.044 µM | Drug uptake (R2): Not Active | K [13]: 0.27 µM

B1: Proton-coupled folate transporter (Homo sapiens), Q96NT5 (protein)
chain: MEGSASPPEKPRARPAAAVLCRGPVEPLVFLANFALVLQGPLTTQYLWHRFSADLGYNGTRQRGGCSNRSADPTMQEVETLTSHWTLYMNVGGFLVGLFSSTLLGAWSDSVGRRPLLVLASLGLLLQALVSVFVVQLQLHVGYFVLGRILCALLGDFGGLLAASFASVADVSSSRSRTFRMALLEASIGVAGMLASLLGGHWLRAQGYANPFWLALALLIAMTLYAAFCFGETLKEPKSTRLFTFRHHRSIVQLYVAPAPEKSRKHLALYSLAIFVVITVHFGAQDILTLYELSTPLCWDSKLIGYGSAAQHLPYLTSLLALKLLQYCLADAWVAEIGLAFNILGMVVFAFATITPLMFTGYGLLFLSLVITPVIRAKLSKLVRETEQGALFSAVACVNSLAMLTASGIFNSLYPATLNFMKGFPFLLGAGLLLIPAVLIGMLEKADPHLEFQQFPQSP
Vmax [14]: 24.6 pmol/mg/min | Vmax [15]: 13.4 pmol/mg/min | Vmax [16]: 3 pmol/mg/min | Vmax [17]: 9.2 pmol/mg/min
